Measurements: ChEMBL document CHEMBL3627670, “Structure-activity relationship studies of QS11, a small molecule Wnt synergistic agonist” (Bioorg Med Chem Lett, 2015)

Columns and labels:
[1] = Synergistic agonist activity at Wnt/beta-catenin (unknown origin) expressed in Wnt-3A conditioned media stimulated with HEK293 cells incubated for 24 hrs by firefly luciferase based TOPflash reporter assay; type: cell-based; settings: Homo sapiens, HEK293, 24 h
In short: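 HEK293 cells stably transfected with TOPFlash reporter, stimulated with Wnt3A conditioned media plus compound for 24 h. Luciferase activity then read by Bright-Glo luminescence. EC50 (µM) derived, given as mean ± standard deviation.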

[2] = biological target: ADP-ribosylation factor GTPase-activating protein 1 (Rattus norvegicus) (UniProt Q62848); test: (§1) Inhibition of poly-histidine tagged full-length rat ARFGAP1 expressed in Sf9 cells assessed as remaining enzyme activity at 10 uM using purified WT ARF1 pre-loaded with [gamm-32P]-labeled GTP incubated for 5 mins before ARF1-GTP addition followed by 25 mins incubation by scintillation counting method
ADP-ribosylation factor GTPase-activating protein 1 (Rattus norvegicus), sequence (Q62848 whole entry): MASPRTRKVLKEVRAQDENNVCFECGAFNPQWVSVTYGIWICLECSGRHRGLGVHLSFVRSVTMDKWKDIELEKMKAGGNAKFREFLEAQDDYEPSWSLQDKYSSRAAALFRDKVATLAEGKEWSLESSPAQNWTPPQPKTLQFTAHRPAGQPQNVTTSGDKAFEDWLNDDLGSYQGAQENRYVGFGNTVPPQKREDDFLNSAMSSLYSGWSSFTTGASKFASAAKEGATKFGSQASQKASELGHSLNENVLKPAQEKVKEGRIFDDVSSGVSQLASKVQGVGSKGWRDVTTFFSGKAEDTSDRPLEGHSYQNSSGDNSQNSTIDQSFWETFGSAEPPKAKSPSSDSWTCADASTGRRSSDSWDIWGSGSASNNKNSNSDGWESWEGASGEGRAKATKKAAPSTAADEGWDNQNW

[3] = biological target: ADP-ribosylation factor GTPase-activating protein 1 (Rattus norvegicus) (UniProt Q62848); test: as §1, with “20” for “10”
HEK293 = test: Potency index, ratio of EC50 for QS11 to EC50 for test compound for synergistic agonist activity at Wnt/beta-catenin (unknown origin) expressed in Wnt-3A conditioned media stimulated with HEK293 cells incubated for 24 hrs by firefly luciferase based TOPflash reporter assay; type: cell-based; settings: Homo sapiens

Row | Structure (SMILES) | EC50 [1] | Activity [2] | Activity [3] | Ratio EC50 (HEK293)
1 | O=[N+]([O-])c1ccc(Cn2cc(Cn3cnc4c(N[C@H](CO)Cc5ccccc5)nc(Oc5ccc6c(c5)CCC6)nc43)nn2)cc1 | > 100 µM | 58% | 45% | –
2 | OC[C@H](Cc1ccccc1)Nc1nc(Oc2cccc(C(F)(F)F)c2)nc2c1ncn2Cc1ccc(-c2ccccc2)cc1 | 2.9 µM | 81% | 78% | –
3 | COc1ccc(Cn2cc(Cn3cnc4c(N[C@H](CO)Cc5ccccc5)nc(Oc5ccc6c(c5)CCC6)nc43)nn2)cc1 | > 100 µM | 98% | 75% | –
4 | COc1cc(OC)cc(Oc2nc(N[C@H](CO)Cc3ccccc3)c3ncn(Cc4ccc(-c5ccccc5)cc4)c3n2)c1 | 1.9 µM | 24% | 11% | –
5 | OC[C@H](Cc1ccccc1)Nc1nc(Oc2ccc3c(c2)CCC3)nc2c1ncn2Cc1ccc(-c2ccccc2)cc1 | 1.5 µM | 33% | 10% | –
6 | OC[C@H](Cc1ccccc1)Nc1nc(Oc2cccc3ccccc23)nc2c1ncn2Cc1ccc(-c2ccccc2)cc1 | 6.6 µM | 35% | 24% | –
7 | c1ccc(-c2ccc(Cn3cnc4c(NCc5cccc6ccccc56)nc(Oc5ccc6ccccc6c5)nc43)cc2)cc1 | > 100 µM | 53% | 31% | –
8 | CC[C@@H](CO)Nc1nc(Oc2ccc3c(c2)CCC3)nc2c1ncn2Cc1ccc(-c2ccccc2)cc1 | 4.5 µM | 90% | 57% | –
9 | FC(F)(F)c1cccc(Oc2nc(NCCc3ccccc3)c3ncn(Cc4ccc(-c5ccccc5)cc4)c3n2)c1 | > 100 µM | 41% | 33% | –
10 | OC[C@H](Cc1ccccc1)Nc1nc(Oc2ccc3c(c2)CCC3)nc2c1ncn2Cc1cn(-c2ccccc2)nn1 | > 100 µM | 105% | 57% | –
11 | OC[C@H](Cc1ccccc1)Nc1nc(Oc2ccc3c(c2)CCC3)nc2c1ncn2Cc1ccc(-c2ccccc2F)cc1 | > 100 µM | 81% | 47% | –
12 | COc1cccc(Oc2nc(N[C@H](CO)Cc3ccccc3)c3ncn(Cc4ccc(-c5ccccc5)cc4)c3n2)c1 | 3.3 µM | 54% | 29% | –
13 | COc1nc(N[C@H](CO)Cc2ccccc2)c2ncn(Cc3ccc(-c4ccccc4)cc3)c2n1 | 2.6 µM | 70% | 39% | –
14 | OC[C@H](Cc1ccccc1)Nc1nc(Oc2ccc3ccccc3c2)nc2c1ncn2Cc1ccc(-c2ccccc2)cc1 | 4.4 µM | 53% | 35% | –
15 | FC(F)(F)c1cccc(Oc2nc(NCc3cccc4ccccc34)c3ncn(Cc4ccc(-c5ccccc5)cc4)c3n2)c1 | 18 µM | 16% | 12% | –
16 | COc1cccc(Oc2nc(NCCc3ccccc3)c3ncn(Cc4ccc(-c5ccccc5)cc4)c3n2)c1 | > 100 µM | 46% | 40% | –
17 | COC(=O)[C@H](Cc1ccccc1)Nc1nc(Oc2cccc3ccccc23)nc2c1ncn2Cc1ccc(-c2ccccc2)cc1 | 3.4 µM | 21% | 12% | –
18 | OC[C@H](Cc1ccccc1)Nc1nc(Oc2ccc3c(c2)CCC3)nc2c1ncn2Cc1ccccc1 | > 100 µM | 117% | 113% | –
19 | c1ccc(-c2ccc(Cn3cnc4c(NCc5cccc6ccccc56)nc(Oc5ccc6c(c5)CCC6)nc43)cc2)cc1 | > 100 µM | 74% | 63% | –
20 | OC[C@H](Cc1ccccc1)Nc1nc(Oc2ccc3c(c2)OCO3)nc2c1ncn2Cc1ccc(-c2ccccc2)cc1 | 8.5 µM | 49% | 39% | –
21 | c1ccc(-c2ccc(Cn3cnc4c(NCc5cccc6ccccc56)nc(Oc5ccc6c(c5)OCO6)nc43)cc2)cc1 | > 100 µM | 35% | 34% | –

Row | Structure (SMILES) | EC50 [1] | Activity [2] | Activity [3] | Ratio EC50 (HEK293)
22 | OC[C@H](Cc1ccccc1)Nc1nc(Oc2ccc3c(c2)CCC3)nc2c1ncn2Cc1cn(Cc2ccccc2)nn1 | > 100 µM | 93% | 62% | –
23 | OC[C@H](Cc1ccccc1)Nc1nc(N2CCOCC2)nc2c1ncn2Cc1ccc(-c2ccccc2)cc1 | 1.5 µM | 98% | 71% | –
24 | OC[C@H](Cc1ccccc1)Nc1nc(Oc2ccc3c(c2)CCC3)nc2c1ncn2-c1ccc(-c2ccccc2)cc1 | > 100 µM | 50% | 32% | –
25 | c1ccc(CCNc2nc(Oc3ccc4c(c3)CCC4)nc3c2ncn3Cc2ccc(-c3ccccc3)cc2)cc1 | > 100 µM | 60% | 50% | –
26 | Cc1ccccc1Cn1cc(Cn2cnc3c(N[C@H](CO)Cc4ccccc4)nc(Oc4ccc5c(c4)CCC5)nc32)nn1 | > 100 µM | 50% | 27% | –
27 | COc1cccc(Oc2nc(NCc3cccc4ccccc34)c3ncn(Cc4ccc(-c5ccccc5)cc4)c3n2)c1 | > 100 µM | 37% | 29% | –
28 | Cc1ccccc1-c1ccc(Cn2cnc3c(N[C@H](CO)Cc4ccccc4)nc(Oc4ccc5c(c4)CCC5)nc32)cc1 | > 100 µM | 56% | 41% | –
29 | OC[C@H](Cc1ccccc1)Nc1nc(Oc2ccc3c(c2)CCC3)nc2c1ncn2CCOCc1ccccc1 | > 100 µM | 106% | 109% | –
30 | c1ccc(CCNc2nc(Oc3cccc4ccccc34)nc3c2ncn3Cc2ccc(-c3ccccc3)cc2)cc1 | > 100 µM | 32% | 20% | –
31 | c1ccc(-c2ccc(Cn3cnc4c(NCc5cccc6ccccc56)nc(Oc5cccc6ccccc56)nc43)cc2)cc1 | > 100 µM | 20% | 20% | –
32 | OC[C@H](Cc1ccccc1)Nc1nc(Oc2ccc3c(c2)CCC3)nc2c1ncn2Cc1ccc(Oc2ccccc2)cc1 | > 100 µM | 42% | 40% | –
33 | CC[C@@H](CO)Nc1nc(Oc2ccc3c(c2)OCO3)nc2c1ncn2Cc1ccc(-c2ccccc2)cc1 | > 100 µM | 70% | 32% | –
34 | COC(=O)[C@H](Cc1ccccc1)Nc1nc(Oc2ccc3c(c2)OCO3)nc2c1ncn2Cc1ccc(-c2ccccc2)cc1 | 1.1 µM | 31% | 18% | –
35 | CC(c1ccc(-c2ccccc2)cc1)n1cnc2c(N[C@H](CO)Cc3ccccc3)nc(Oc3ccc4c(c3)CCC4)nc21 (some centres not stated) | 2.6 µM | 50% | 36% | –
36 | COC(=O)[C@H](Cc1ccccc1)Nc1nc(Oc2ccc3ccccc3c2)nc2c1ncn2Cc1ccc(-c2ccccc2)cc1 | 0.65 µM | 25% | 17% | 2
37 | CC[C@@H](CO)Nc1nc(Oc2ccc3ccccc3c2)nc2c1ncn2Cc1ccc(-c2ccccc2)cc1 | 4 µM | 41% | 24% | –
38 | COc1ccc(-c2ccc(Cn3cnc4c(N[C@H](CO)Cc5ccccc5)nc(Oc5ccc6c(c5)CCC6)nc43)cc2)cc1 | > 100 µM | 42% | 34% | –
39 | CC[C@@H](CO)Nc1nc(Oc2cccc3ccccc23)nc2c1ncn2Cc1ccc(-c2ccccc2)cc1 | 1.3 µM | 22% | 15% | –
40 | COc1ccc(Oc2nc(N[C@H](CO)Cc3ccccc3)c3ncn(Cc4ccc(-c5ccccc5)cc4)c3n2)cc1OC | 3.6 µM | 55% | 22% | –
41 | c1ccc(CCNc2nc(Oc3ccc4c(c3)OCO4)nc3c2ncn3Cc2ccc(-c3ccccc3)cc2)cc1 | > 100 µM | 31% | 27% | –
42 | c1ccc(CCNc2nc(Oc3ccc4ccccc4c3)nc3c2ncn3Cc2ccc(-c3ccccc3)cc2)cc1 | > 100 µM | 90% | 86% | –
